Experimental data reported in ChEMBL document CHEMBL2331509, “Design, synthesis, characterization and anti-inflammatory evaluation of novel pyrazole amalgamated flavones” (2013).

Assays:
[1] = biological target: T1, Prostaglandin G/H synthase 1 (Ovis aries) (UniProt P05979); experiment: Inhibition of ovine COX1 assessed as appearance of oxidized N,N,N,N'- tetramethyl-p-phenylenediamine at 100 uM
T1 sequence (whole entry): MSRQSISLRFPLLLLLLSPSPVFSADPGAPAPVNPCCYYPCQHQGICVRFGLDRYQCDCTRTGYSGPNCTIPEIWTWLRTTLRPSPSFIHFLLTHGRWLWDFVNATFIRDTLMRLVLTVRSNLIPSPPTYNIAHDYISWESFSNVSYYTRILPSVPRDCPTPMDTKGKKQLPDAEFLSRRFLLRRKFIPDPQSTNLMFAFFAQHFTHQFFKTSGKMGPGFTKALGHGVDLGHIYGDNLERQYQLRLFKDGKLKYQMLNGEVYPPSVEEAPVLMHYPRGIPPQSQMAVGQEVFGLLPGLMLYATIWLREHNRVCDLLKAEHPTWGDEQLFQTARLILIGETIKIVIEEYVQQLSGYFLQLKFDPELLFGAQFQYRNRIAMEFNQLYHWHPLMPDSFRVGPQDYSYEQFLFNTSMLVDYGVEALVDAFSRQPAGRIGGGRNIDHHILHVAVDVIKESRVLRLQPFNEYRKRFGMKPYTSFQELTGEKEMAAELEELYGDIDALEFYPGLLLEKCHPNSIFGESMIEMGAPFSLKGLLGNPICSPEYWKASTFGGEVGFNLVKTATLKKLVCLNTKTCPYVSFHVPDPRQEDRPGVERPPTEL
How it was run: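 Colorimetric ovine COX screening kit. The reaction held assay buffer, heme, COX-1 enzyme and test sample at 100 µM. The COX peroxidase activity was followed by the appearance of oxidized TMPD at 590 nm. Inhibition was calculated as (1 − T/C)×100, where C is the absorbance of the uninhibited well.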

Rattus norvegicus [2] = experiment: Antiinflammatory activity in Wistar rat assessed as inhibition of carrageenan-induced paw volume at 100 mg/kg, po measured after 3 hrs of carrageenan challenge (reference value: 1.17 +/- 0.1 ml); assay type: functional
Rattus norvegicus [3] = experiment: Antiinflammatory activity in Wistar rat assessed as inhibition of carrageenan-induced paw volume at 100 mg/kg, po measured after 6 hrs of carrageenan challenge (reference value: 1.69 +/- 0.08 ml); assay type: functional
Rattus norvegicus [4] = experiment: Antiinflammatory activity in Wistar rat assessed as inhibition of carrageenan-induced paw volume at 100 mg/kg, po measured after 1 hr of carrageenan challenge (reference value: 0.94 +/- 0.05 ml); assay type: functional
Mus musculus = experiment: Antiinflammatory activity in mouse assessed as inhibition of acetic acid-induced vascular permeability by measuring Evan's blue dye leakage at 100 mg/kg, po administered 1 hr before acetic acid challenge measured after 30 mins; assay type: functional
How it was run: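 Mice, n=6 per group, were dosed orally at 100 mg/kg; the vehicle was 2% gum acacia at 10 mL/kg. After 1 h they received 0.25 mL of 0.6% v/v acetic acid i.p., then immediately 10% w/v Evans blue at 10 mL/kg i.v. by tail vein. After 30 min they were killed with ether. The viscera were irrigated with 5 mL saline; the perfusate was filtered, made up to 10 mL, and dye read at 620 nm.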

Row | Structure (SMILES) | inhibition [1] | Activity (Rattus norvegicus [2]) | Activity (Rattus norvegicus [3]) | Activity (Rattus norvegicus [4]) | inhibition in vivo at 100 mg/kg (Mus musculus)
1 | COc1cc(OC)c2c(=O)cc(-c3c(Cl)cccc3Cl)oc2c1-c1ccnn1C | 48.9% | 1.46 mL | 1.01 mL | 0.79 mL | 57.8%
2 | COc1cc(OC)c2c(=O)cc(-c3c(F)cccc3F)oc2c1-c1ccnn1C | 52.2% | 1.24 mL | 1.44 mL | 0.88 mL | –
3 | COc1cc(OC)c2c(=O)cc(-c3ccc(Cl)cc3Cl)oc2c1-c1ccnn1C | 46.1% | 1.11 mL | 1.32 mL | 0.89 mL | –
4 | COc1cc(OC)c2c(=O)cc(-c3cccc([N+](=O)[O-])c3)oc2c1-c1ccnn1C | 47.4% | 1 mL | 1.02 mL | 1.04 mL | 33.3%
5 | COc1cc(OC)c2c(=O)cc(-c3ccc4c(c3)OCO4)oc2c1-c1ccnn1C | 51.6% | 0.92 mL | 1.07 mL | 0.86 mL | 25.3%
6 | COc1cc(OC)c2c(=O)cc(-c3cccs3)oc2c1-c1ccnn1C | 60% | 1.18 mL | 1.55 mL | 0.91 mL | –
7 | COc1ccc2c(c1)c(CC(=O)O)c(C)n2C(=O)c1ccc(Cl)cc1 [INDOMETHACIN] | – | 0.95 mL | 0.78 mL | 0.86 mL | 70.4%
8 | COc1cc(OC)c2c(=O)cc(-c3ccc(F)c(F)c3)oc2c1-c1ccnn1C | 52.8% | 0.99 mL | 1.2 mL | 0.79 mL | –

Second part, led by results:

Row | inhibition [1] | Structure (SMILES) | Activity (Rattus norvegicus [2]) | Activity (Rattus norvegicus [3]) | Activity (Rattus norvegicus [4]) | inhibition in vivo at 100 mg/kg (Mus musculus)
9 | 54.1% | COc1cc(OC)c2c(=O)cc(-c3ccccc3)oc2c1-c1ccnn1C | 0.91 mL | 1.22 mL | 0.77 mL | –
10 | 48.4% | COc1ccc(-c2cc(=O)c3c(OC)cc(OC)c(-c4ccnn4C)c3o2)cc1OC | 0.96 mL | 0.99 mL | 0.79 mL | 68.2%
11 | 51.6% | COc1cc(OC)c2c(=O)cc(-c3ccc(F)cc3F)oc2c1-c1ccnn1C | 1.01 mL | 1.44 mL | 0.78 mL | –
12 | 20.4% | COc1cc(OC)c2c(=O)cc(-c3ccco3)oc2c1-c1ccnn1C | 0.94 mL | 0.88 mL | 0.87 mL | 60.5%
13 | 54.1% | COc1cc(OC)c2c(=O)cc(-c3ccc(Br)cc3)oc2c1-c1ccnn1C | 0.99 mL | 1.11 mL | 0.81 mL | 35.1%
14 | 54.1% | COc1cc(OC)c2c(=O)cc(-c3ccc(F)cc3)oc2c1-c1ccnn1C | 1.05 mL | 1.17 mL | 0.76 mL | 51.9%
15 | 45.7% | COc1cc(OC)c(-c2cc(=O)c3c(OC)cc(OC)c(-c4ccnn4C)c3o2)c(OC)c1 | 0.95 mL | 0.97 mL | 0.83 mL | 72.3%
